Experimental data published in ChEMBL document CHEMBL1240414, “Synthesis and anticonvulsant activity of new 6-methyl-1-substituted-4,6-diazaspiro[2.4]heptane-5,7-diones” (Eur J Med Chem, 2010).
Calls of active or inactive are those of the source.

Key:
[1] = system: Mus musculus; assay: Neurotoxicity in Kunming mouse assessed as minimum motor impairment at 100 mg/kg, ip after 0.5 hrs by rotarod test; format: toxicity, organism-based; design: dose 100 mg/kg, route intraperitoneal; settings: in vivo
Summary of the method: (§1)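 Rotorod neurotoxicity in male Kunming mice (20 ± 2.0 g) given ip doses of 30, 100 or 300 mg/kg as a suspension in 0.5% methylcellulose, one to four mice per dose. Motor impairment was examined at 0.5 h and 4.0 h after injection. Reported as number of animals showing toxicity/number tested.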

[2] = system: Rattus norvegicus; assay: Neurotoxicity in Kunming rat assessed as minimum motor impairment at 30 mg/kg, po after 1 hr by rotarod test; format: functional, organism-based; design: dose 30 mg/kg
Summary of the method: (§2)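 Rotorod neurotoxicity in male Kunming rats (250 ± 5.0 g) given 30 mg/kg po, four rats per compound. Motor impairment was assessed at 0.25, 0.5, 1, 2 and 4 h after oral administration.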

[3] = system: Mus musculus; assay: Anticonvulsant activity in Kunming mouse assessed as protection against maximal electroshock-induced seizures at 30 mg/kg, ip after 0.5 hrs; format: functional, organism-based; design: dose 30 mg/kg
[4] = system: Rattus norvegicus; assay: Neurotoxicity in Kunming rat assessed as minimum motor impairment at 30 mg/kg, po after 2 hrs by rotarod test; format: functional, organism-based; design: dose 30 mg/kg; summary of the method: as §2
[5] = system: Rattus norvegicus; assay: Anticonvulsant activity in Kunming rat assessed as protection against subcutaneous pentylenetetrazole-induced seizures at 30 mg/kg, po after 1 hr; format: functional
[6] = system: Rattus norvegicus; assay: Neurotoxicity in Kunming rat assessed as minimum motor impairment at 30 mg/kg, po after 0.5 hrs by rotarod test; format: functional, organism-based; design: dose 30 mg/kg; summary of the method: as §2
[7] = system: Mus musculus; assay: Neurotoxicity in Kunming mouse assessed as minimum motor impairment at 300 mg/kg, ip after 0.5 hrs by rotarod test; format: toxicity, organism-based; design: dose 300 mg/kg, route intraperitoneal; settings: in vivo; summary of the method: as §1
[8] = system: Mus musculus; assay: Anticonvulsant activity in Kunming mouse assessed as protection against maximal electroshock-induced seizures at 300 mg/kg, ip after 4 hrs; format: functional, organism-based; design: dose 300 mg/kg
[9] = system: Mus musculus; assay: Anticonvulsant activity in Kunming mouse assessed as protection against subcutaneous pentylenetetrazole-induced seizures at 30 mg/kg, ip after 0.5 hrs; format: functional, organism-based; design: dose 30 mg/kg
Summary of the method: (§3)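 Male Kunming mice (20 ± 2.0 g) received the compound ip as a suspension in 0.5% methylcellulose at 30, 100 or 300 mg/kg, one to four mice per dose. Pentylenetetrazole in 0.9% saline was given sc at 0.5 h and 4.0 h after dosing. Protection meant no threshold seizure (one clonic spasm episode of at least 5 s). Scored as protected/tested.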

[10] = system: Rattus norvegicus; assay: Neurotoxicity in Kunming rat assessed as minimum motor impairment at 30 mg/kg, po after 4 hrs by rotarod test; format: functional, organism-based; design: dose 30 mg/kg; summary of the method: as §2
[11] = system: Mus musculus; assay: Neurotoxicity in Kunming mouse assessed as minimum motor impairment at 100 mg/kg, ip after 4 hrs by rotarod test; format: toxicity, organism-based; design: dose 100 mg/kg, route intraperitoneal; settings: in vivo; summary of the method: as §1
[12] = system: Mus musculus; assay: Neurotoxicity in Kunming mouse assessed as minimum motor impairment at 30 mg/kg, ip after 0.5 hrs by rotarod test; format: toxicity, organism-based; design: dose 30 mg/kg, route intraperitoneal; settings: in vivo; summary of the method: as §1
[13] = system: Mus musculus; assay: Anticonvulsant activity in Kunming mouse assessed as protection against maximal electroshock-induced seizures at 30 mg/kg, ip after 4 hrs; format: functional, organism-based; design: dose 30 mg/kg
[14] = system: Rattus norvegicus; assay: Neurotoxicity in Kunming rat assessed as minimum motor impairment at 30 mg/kg, po after 0.25 hrs by rotarod test; format: toxicity, organism-based; design: dose 30 mg/kg, route oral; settings: in vivo; summary of the method: as §2
[15] = system: Mus musculus; assay: Anticonvulsant activity in Kunming mouse assessed as protection against maximal electroshock-induced seizures at 100 mg/kg, ip after 4 hrs; format: functional, organism-based; design: dose 100 mg/kg
[16] = system: Mus musculus; assay: Neurotoxicity in Kunming mouse assessed as minimum motor impairment at 300 mg/kg, ip after 4 hrs by rotarod test; format: toxicity, organism-based; design: dose 300 mg/kg, route intraperitoneal; settings: in vivo; summary of the method: as §1
[17] = system: Mus musculus; assay: Anticonvulsant activity in Kunming mouse assessed as protection against subcutaneous pentylenetetrazole-induced seizures at 30 mg/kg, ip after 4 hrs; format: functional, organism-based; design: dose 30 mg/kg; summary of the method: as §3
[18] = system: Mus musculus; assay: Neurotoxicity in Kunming mouse assessed as minimum motor impairment at 30 mg/kg, ip after 4 hrs by rotarod test; format: toxicity, organism-based; design: dose 30 mg/kg, route intraperitoneal; settings: in vivo; summary of the method: as §1
[19] = system: Mus musculus; assay: Anticonvulsant activity in Kunming mouse assessed as protection against maximal electroshock-induced seizures at 300 mg/kg, ip after 0.5 hrs; format: functional, organism-based; design: dose 300 mg/kg
[20] = system: Mus musculus; assay: Anticonvulsant activity in Kunming mouse assessed as protection against maximal electroshock-induced seizures at 100 mg/kg, ip after 0.5 hrs; format: functional, organism-based; design: dose 100 mg/kg
[21] = system: Mus musculus; assay: Anticonvulsant activity in Kunming mouse assessed as protection against subcutaneous pentylenetetrazole-induced seizures at 300 mg/kg, ip after 4 hrs; format: functional, organism-based; design: dose 300 mg/kg; summary of the method: as §3
[22] = system: Mus musculus; assay: Anticonvulsant activity in Kunming mouse assessed as protection against subcutaneous pentylenetetrazole-induced seizures at 100 mg/kg, ip after 0.5 hrs; format: functional, organism-based; design: dose 100 mg/kg; summary of the method: as §3
[23] = system: Mus musculus; assay: Anticonvulsant activity in Kunming mouse assessed as protection against subcutaneous pentylenetetrazole-induced seizures at 100 mg/kg, ip after 4 hrs; format: functional, organism-based; design: dose 100 mg/kg; summary of the method: as §3
[24] = system: Mus musculus; assay: Anticonvulsant activity in Kunming mouse assessed as protection against subcutaneous pentylenetetrazole-induced seizures at 300 mg/kg, ip after 0.5 hrs; format: functional, organism-based; design: dose 300 mg/kg; summary of the method: as §3
[25] = system: Rattus norvegicus; assay: Anticonvulsant activity in Kunming rat assessed as protection against maximal electroshock-induced seizures at 30 mg/kg, po after 1 hr; format: functional
Summary of the method: (§4)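 Male Kunming rats (250 ± 5.0 g) were dosed orally at 30 mg/kg, four rats per compound. Seizures were induced by a 150-mA corneal current for 0.2 s at 0.25, 0.5, 1, 2 and 4 h after dosing. Readout was the number of rats out of four protected against hindlimb tonic extension.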

[26] = system: Rattus norvegicus; assay: Anticonvulsant activity in Kunming rat assessed as protection against maximal electroshock-induced seizures at 30 mg/kg, po after 0.5 hrs; format: functional; summary of the method: as §4
[27] = system: Rattus norvegicus; assay: Anticonvulsant activity in Kunming rat assessed as protection against maximal electroshock-induced seizures at 30 mg/kg, po after 2 hrs; format: functional; summary of the method: as §4
[28] = system: Rattus norvegicus; assay: Anticonvulsant activity in Kunming rat assessed as protection against maximal electroshock-induced seizures at 30 mg/kg, po after 4 hrs; format: functional; summary of the method: as §4
[29] = system: Rattus norvegicus; assay: Anticonvulsant activity in Kunming rat assessed as protection against maximal electroshock-induced seizures at 30 mg/kg, po after 0.25 hrs; format: functional; summary of the method: as §4

Row | Structure (SMILES) | Activity [1] | Activity [2] | Activity [3] | Activity [4] | Activity [6] | Activity [7] | Activity [8] | Activity [9] | Activity [10] | Activity [11] | Activity [12] | Activity [13] | Activity [15] | Activity [16] | Activity [17] | Activity [18] | Activity [21] | Activity [22] | Activity [23] | Activity [24] | further results
1 | COc1ccc(C2CC23NC(=O)N(C)C3=O)c(OC)c1OC (stereo unspecified) | Non-toxic | Not toxic | inactive | Not toxic | Not toxic | Non-toxic | Active | inactive | Not toxic | Non-toxic | Non-toxic | inactive | inactive | Non-toxic | inactive | Non-toxic | – | – | – | – | Activity [5]: inactive; Activity [14]: Non-toxic
2 | CN1C(=O)NC2(CC2c2ccc(Br)cc2)C1=O (stereo unspecified) | – | – | inactive | – | – | Non-toxic | Active | inactive | – | Non-toxic | Non-toxic | inactive | inactive | – | inactive | Non-toxic | inactive | inactive | inactive | inactive | Activity [19]: Active; Activity [20]: inactive
3 | CN1C(=O)NC2(CC2c2ccccc2)C1=O (stereo unspecified) | Non-toxic | Not toxic | Active | Not toxic | Not toxic | Toxic | – | inactive | Not toxic | Non-toxic | Non-toxic | – | – | – | inactive | Non-toxic | inactive | inactive | inactive | inactive | Activity [25]: inactive; Activity [14]: Non-toxic; Activity [26]: 25%; Activity [27]: inactive; Activity [28]: inactive; Activity [29]: inactive
4 | CN1C(=O)NC2(CC2c2ccc(F)cc2)C1=O (stereo unspecified) | Non-toxic | Not toxic | Active | Not toxic | Not toxic | Non-toxic | Active | Active | Not toxic | Non-toxic | Non-toxic | – | Active | Non-toxic | inactive | Non-toxic | – | Active | – | Active | Activity [5]: 25%; Activity [25]: inactive; Activity [14]: Non-toxic; Activity [26]: 25%; Activity [27]: 25%; Activity [28]: inactive; Activity [29]: inactive
5 | CN1C(=O)NC2(CC2c2ccco2)C1=O (stereo unspecified) | – | – | inactive | – | – | – | inactive | inactive | – | – | Toxic | inactive | inactive | – | inactive | Non-toxic | inactive | inactive | inactive | inactive | Activity [19]: Active; Activity [20]: inactive
6 | CCCCC1CC12NC(=O)N(C)C2=O (stereo unspecified) | Non-toxic | Not toxic | Active | Not toxic | Not toxic | Non-toxic | – | Active | Not toxic | Non-toxic | Non-toxic | – | – | Non-toxic | inactive | Non-toxic | – | – | inactive | – | Activity [25]: 50%; Activity [14]: Non-toxic; Activity [26]: inactive; Activity [27]: inactive; Activity [28]: inactive; Activity [29]: 25%
7 | CN1C(=O)NC2(CC2c2ccccc2Cl)C1=O (stereo unspecified) | – | – | inactive | – | – | Toxic | inactive | inactive | – | Non-toxic | Non-toxic | inactive | inactive | Toxic | inactive | Non-toxic | inactive | inactive | inactive | inactive | Activity [19]: Active
8 | COc1ccc(C2CC23NC(=O)N(C)C3=O)cc1 (stereo unspecified) | Non-toxic | – | inactive | – | – | Non-toxic | Active | inactive | – | Non-toxic | Non-toxic | inactive | inactive | Non-toxic | inactive | Non-toxic | inactive | inactive | inactive | – | Activity [19]: Active
